# Experimental data from different studies.
Structure (SMILES),target or system,assay,system,setting,endpoint,result
O=C(Nc1nc2cc(-c3ccc4ncn(Cc5ccccc5)c(=O)c4c3)ccc2s1)c1ccccc1,NCI-H1975,"cell growth or viability, MTT",,72 h,IC50,> 20 µM
COCCC(=O)Nc1ccccc1/N=c1\cc(-c2ccc3c(c2)OCO3)oc2ccccc12,NCI-H1975,"cell growth or viability, CCK-8",,1 µM,inhibition,3.84%
Cc1ccc(C(=O)Nc2ccc(-c3ccc4ncn(Cc5ccccc5)c(=O)c4c3)cn2)cc1,NCI-H1975,"cell growth or viability, CCK-8",,72 h,IC50,> 10 µM
NCC(=O)Nc1ccccc1/N=c1\cc(-c2ccc3c(c2)OCO3)oc2ccccc12,NCI-H1975,"cell growth or viability, CCK-8",,1 µM,inhibition,1.26%
COc1cccc(NC(=O)Nc2nc3cc(-c4ccc5ncn(CCN6CCOCC6)c(=O)c5c4)ccc3s2)c1,NCI-H1975,"cell growth or viability, MTT",,72 h,IC50,> 20 µM
CCCC(=O)Nc1ccc(-c2ccc3ncn(Cc4ccccc4)c(=O)c3c2)cn1,NCI-H1975,"cell growth or viability, CCK-8",,72 h,IC50,> 10 µM
NCCC(=O)Nc1ccccc1/N=c1\cc(-c2ccc3oc(N)nc3c2)oc2ccccc12,NCI-H1975,"cell growth or viability, CCK-8",,1 µM,inhibition,24.3%
C[C@@H]1[C@H](O)[C@@H](C)/C=C/C=C/C=C/C=C/C=C/C=C/C=C/[C@H](O[C@@H]2O[C@H](C)[C@@H](O)[C@H](N)[C@@H]2O)C[C@@H]2O[C@](O)(C[C@@H](O)C[C@@H](O)[C@H](O)CC[C@@H](O)C[C@@H](O)CC(=O)O[C@H]1C)C[C@H](O)[C@H]2C(=O)O,Leishmania amazonensis,"parasite growth, MTT",,promastigote,IC50,0.28 µM
COc1ccc2/c(=N/c3ccccc3NC(=O)[C@@H](N)C(C)(C)C)cc(-c3ccc4c(c3)OCCO4)oc2c1,NCI-H1975,"cell growth or viability, CCK-8",,1 µM,inhibition,4.59%
CCCCn1cnc2ccc(-c3ccc(NC(=O)Nc4ccc(OC)cc4)nc3)cc2c1=O,NCI-H1975,"cell growth or viability, CCK-8",,72 h,IC50,> 10 µM
O=C(Nc1nc2cc(-c3ccc4ncn(Cc5ccccc5)c(=O)c4c3)ccc2s1)NC1CCCCC1,NCI-H1975,"cell growth or viability, MTT",,72 h,IC50,> 20 µM
Nc1nc2c(ncn2COCCO)c(=O)[nH]1,Human alphaherpesvirus 2,"viral replication, inhibitor, qPCR",BEAS-2B,,IC50,0.16 µM
COc1ccc2/c(=N/c3ccccc3NC(=O)[C@@H](N)C(C)(C)C)cc(-c3ccc4c(c3)OCO4)oc2c1,NCI-H1975,"cell growth or viability, CCK-8",,1 µM,inhibition,9.4%
O=C(Nc1ccc(-c2ccc3ncn(Cc4ccccc4)c(=O)c3c2)cn1)C1CCCC1,NCI-H1975,"cell growth or viability, CCK-8",,72 h,IC50,> 10 µM
COc1cccc(NC(=O)Nc2nc3cc(-c4ccc5ncn(Cc6ccccc6)c(=O)c5c4)ccc3s2)c1,NCI-H1975,"cell growth or viability, MTT",,72 h,IC50,> 20 µM
